Data reported in ChEMBL document CHEMBL4400511, “Benzothiopyranoindole- and pyridothiopyranoindole-based antiproliferative agents targeting topoisomerases” (2019).
Activity calls are given as the source filed them. The rule behind the calls is not given here.

Key:
[1] = biological target: T1, DNA topoisomerase 1 (Homo sapiens) (UniProt P11387); assay: Poison activity at recombinant human topoisomerase-1 assessed as stabilization of covalent topo-1-DNA cleavage complex by measuring nicked DNA formation at 0.5 to 50 uM using supercoiled pBR322 DNA as substrate after 60 mins by agarose gel electrophoresis method
T1 sequence (whole entry): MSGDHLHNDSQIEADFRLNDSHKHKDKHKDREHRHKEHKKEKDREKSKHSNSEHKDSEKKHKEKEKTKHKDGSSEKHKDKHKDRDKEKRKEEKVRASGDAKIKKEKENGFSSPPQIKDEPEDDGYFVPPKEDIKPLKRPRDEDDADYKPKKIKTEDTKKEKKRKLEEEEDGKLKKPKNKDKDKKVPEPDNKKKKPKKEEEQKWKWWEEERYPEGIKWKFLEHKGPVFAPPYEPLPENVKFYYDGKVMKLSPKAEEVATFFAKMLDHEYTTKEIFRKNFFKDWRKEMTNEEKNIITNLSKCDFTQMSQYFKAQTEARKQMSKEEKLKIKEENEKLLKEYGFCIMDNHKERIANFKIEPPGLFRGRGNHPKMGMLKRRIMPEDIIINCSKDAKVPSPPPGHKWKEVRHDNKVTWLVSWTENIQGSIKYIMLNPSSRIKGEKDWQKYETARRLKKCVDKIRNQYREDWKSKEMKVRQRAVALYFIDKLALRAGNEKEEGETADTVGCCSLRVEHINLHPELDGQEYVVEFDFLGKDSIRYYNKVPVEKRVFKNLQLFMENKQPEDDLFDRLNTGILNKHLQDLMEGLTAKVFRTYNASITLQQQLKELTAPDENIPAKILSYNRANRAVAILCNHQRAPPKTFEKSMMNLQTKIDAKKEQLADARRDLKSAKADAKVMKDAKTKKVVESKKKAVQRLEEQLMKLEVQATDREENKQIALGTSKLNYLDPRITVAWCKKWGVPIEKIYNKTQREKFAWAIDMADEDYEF
Outline: (§1)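 Cleavable-complex assay: supercoiled pBR322 DNA was incubated with Topo I, with or without compound at a series of µM concentrations. Nicked DNA formation marks covalent complex stabilisation. Reference is 0.5 µM camptothecin.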

[2] = test system: A-431; assay: Growth inhibition in human A431 cells after 72 hrs by trypan blue dye-based assay; type: functional; conditions: A-431, 72 h
Outline: (§2)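 Three human tumour lines were used: HeLa (cervix adenocarcinoma), A-431 (epidermoid/squamous carcinoma) and MSTO-211H (biphasic mesothelioma). GI50 is the µM concentration giving 50% cell death relative to the untreated control culture. Ellipticine was run as reference.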

[3] = test system: HeLa; assay: Growth inhibition in human HeLa cells after 72 hrs by trypan blue dye-based assay; type: functional; outline: as §2
[4] = biological target: DNA topoisomerase 2-alpha (Homo sapiens) (UniProt P11388); assay: Inhibition of recombinant human topoisomerase 2alpha assessed as decrease in relaxation of supercoiled pBR322 DNA after 60 mins by ethidium bromide staining based agarose gel electrophoresis method
Outline: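 Topo II was incubated with supercoiled pBR322 DNA, with or without compound at a series of µM concentrations. Read-out is topoisomer formation from supercoiled DNA on a gel. Reference is 10 µM m-AMSA.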

[5] = biological target: DNA topoisomerase 2-alpha (Homo sapiens) (UniProt P11388); assay: Poison activity at recombinant human topoisomerase-2 assessed as stabilization of covalent topo-2-DNA cleavage complex by measuring linear DNA formation at 10 uM using supercoiled pBR322 DNA as substrate after 60 mins by agarose gel electrophoresis method
Outline: (§3)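 Cleavable-complex assay: supercoiled pBR322 DNA was incubated with Topo II, with or without compound at a series of µM concentrations. Enzyme-mediated linear DNA marks cleavage-complex stabilisation. Reference poison is 10 µM m-AMSA.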

[6] = test system: MSTO-211H; assay: Growth inhibition in human MSTO-211H cells after 72 hrs by trypan blue dye-based assay; type: functional; outline: as §2
[7] = biological target: T1, DNA topoisomerase 1 (Homo sapiens); assay: Inhibition of recombinant human topoisomerase 1 assessed as decrease in relaxation of supercoiled pBR322 DNA after 60 mins by ethidium bromide staining based agarose gel electrophoresis method
Outline: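 Human recombinant Topo I was incubated with supercoiled pBR322 DNA, with or without compound at a series of µM concentrations. Read-out is the number of relaxed topoisomers formed.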

[8] = test system: Salmon testes DNA; assay: Binding affinity to salmon DNA at compound to DNA ratio of 0.04 by linear flow dichroism analysis; type: nucleic-acid assay; conditions: Salmonidae
[9] = test system: Salmon testes DNA; assay: Binding affinity to salmon DNA at compound to DNA ratio of 0.08 by linear flow dichroism analysis; type: nucleic-acid assay; conditions: Salmonidae
[10] = test system: Salmon testes DNA; assay: Binding affinity to salmon DNA at compound to DNA ratio of 0.02 to 0.04 by linear flow dichroism analysis; type: nucleic-acid assay; conditions: Salmonidae
[11] = biological target: DNA topoisomerase 2-alpha (Homo sapiens) (UniProt P11388); assay: Poison activity at recombinant human topoisomerase-2 assessed as stabilization of covalent topo-2-DNA cleavage complex by measuring linear DNA formation up to 50 uM using supercoiled pBR322 DNA as substrate after 60 mins by agarose gel electrophoresis method; outline: as §3
[12] = biological target: T1, DNA topoisomerase 1 (Homo sapiens); assay: Poison activity at recombinant human topoisomerase-1 assessed as stabilization of covalent topo-1-DNA cleavage complex by measuring nicked DNA formation using supercoiled pBR322 DNA as substrate after 60 mins by agarose gel electrophoresis method; outline: as §1

Sequence of DNA topoisomerase 2-alpha (Homo sapiens) (P11388 whole entry): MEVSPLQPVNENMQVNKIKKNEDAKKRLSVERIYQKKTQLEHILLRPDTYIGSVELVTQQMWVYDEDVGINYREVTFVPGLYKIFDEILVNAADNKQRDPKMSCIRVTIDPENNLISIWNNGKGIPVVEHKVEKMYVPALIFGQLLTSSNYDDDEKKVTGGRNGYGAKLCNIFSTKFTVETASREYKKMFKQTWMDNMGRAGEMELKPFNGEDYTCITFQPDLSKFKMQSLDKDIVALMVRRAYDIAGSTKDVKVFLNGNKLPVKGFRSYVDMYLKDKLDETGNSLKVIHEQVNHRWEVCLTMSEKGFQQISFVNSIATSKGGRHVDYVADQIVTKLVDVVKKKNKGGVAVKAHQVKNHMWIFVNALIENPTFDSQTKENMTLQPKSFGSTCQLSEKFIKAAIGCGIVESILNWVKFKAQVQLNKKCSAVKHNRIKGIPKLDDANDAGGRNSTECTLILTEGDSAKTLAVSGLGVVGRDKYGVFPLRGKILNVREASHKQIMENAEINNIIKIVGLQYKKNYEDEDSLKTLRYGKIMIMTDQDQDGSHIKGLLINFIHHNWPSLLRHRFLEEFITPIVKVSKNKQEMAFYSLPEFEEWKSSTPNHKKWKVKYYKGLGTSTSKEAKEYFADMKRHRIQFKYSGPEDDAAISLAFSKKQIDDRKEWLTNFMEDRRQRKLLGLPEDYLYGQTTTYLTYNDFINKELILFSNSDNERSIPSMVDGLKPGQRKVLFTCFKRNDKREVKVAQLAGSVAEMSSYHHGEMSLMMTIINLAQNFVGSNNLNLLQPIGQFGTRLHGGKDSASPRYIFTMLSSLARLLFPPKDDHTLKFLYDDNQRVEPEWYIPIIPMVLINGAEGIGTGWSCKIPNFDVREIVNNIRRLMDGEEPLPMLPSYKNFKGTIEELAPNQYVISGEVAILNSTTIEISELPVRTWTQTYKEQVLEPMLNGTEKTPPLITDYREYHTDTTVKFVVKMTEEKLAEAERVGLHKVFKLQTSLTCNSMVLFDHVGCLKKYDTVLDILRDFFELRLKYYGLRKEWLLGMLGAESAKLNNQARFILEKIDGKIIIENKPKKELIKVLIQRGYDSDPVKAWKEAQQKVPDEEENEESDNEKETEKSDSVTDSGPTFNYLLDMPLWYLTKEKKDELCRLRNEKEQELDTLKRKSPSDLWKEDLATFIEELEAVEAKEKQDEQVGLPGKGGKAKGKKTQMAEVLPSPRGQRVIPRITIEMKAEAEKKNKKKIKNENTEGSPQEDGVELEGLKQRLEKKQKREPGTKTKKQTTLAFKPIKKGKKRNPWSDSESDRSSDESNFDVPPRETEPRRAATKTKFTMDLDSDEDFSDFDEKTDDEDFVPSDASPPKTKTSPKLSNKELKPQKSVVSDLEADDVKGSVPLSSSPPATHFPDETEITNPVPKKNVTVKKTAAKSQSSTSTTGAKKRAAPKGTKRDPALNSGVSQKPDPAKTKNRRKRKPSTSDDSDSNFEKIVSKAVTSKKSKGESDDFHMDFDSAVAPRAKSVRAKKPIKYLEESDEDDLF

Row | SMILES | Activity [1] | GI50 [2] [nM] | GI50 [3] [nM] | inhibition [4] | Activity [5] | GI50 [6] [nM] | inhibition [7] | Activity [8] | Activity [9] | Activity [10] | Activity [11] | Activity [12]
1 | CN(C)CCn1c2ccccc2c2sc3ncccc3c(=O)c21 | inactive | 540 | 1550 | Dose-dependent effect | Active | 1080 | Dose-dependent effect | Active | – | – | – | –
2 | CCN(CC)CCn1c2cc(OC)c(OC)cc2c2sc3cc(OC)ccc3c(=O)c21 | inactive | 670 | 1750 | Dose-dependent effect | Active | 360 | Dose-dependent effect | Active | – | – | – | –
3 | COc1cc(NS(C)(=O)=O)ccc1Nc1c2ccccc2nc2ccccc12 | – | – | – | – | Active | – | – | – | – | – | – | –
4 | CCN(CC)CCn1c2ccc(Cl)cc2c2sc3ncccc3c(=O)c21 | inactive | 1790 | 4200 | Dose-dependent effect | Active | 1420 | Dose-dependent effect | Active | – | – | – | –
5 | CCN(CC)CCn1c2ccc(OC)cc2c2sc3ncccc3c(=O)c21 | inactive | 1900 | 2610 | Dose-dependent effect | Active | 700 | Dose-dependent effect | Active | – | – | – | –
6 | COc1ccc2c(c1)c1sc3ccccc3c(=O)c1n2CCN(C)C | inactive | 2240 | 5810 | Dose-dependent effect | Active | 2370 | Dose-dependent effect | – | Active | – | – | –
7 | COc1cc2c3sc4cc(Cl)ccc4c(=O)c3n(CCN(C)C)c2cc1OC | inactive | 3190 | 3540 | Dose-dependent effect | Active | 1820 | Dose-dependent effect | Active | – | – | – | –
8 | Cc1c2ccncc2c(C)c2c1[nH]c1ccccc12 [ELLIPTECINE] | – | 650 | 470 | – | – | 770 | – | – | – | Active | – | –
9 | COc1ccc2c(=O)c3c(sc2c1)c1cc(OC)c(OC)cc1n3CCN(C)C | inactive | 480 | 740 | Dose-dependent effect | Active | 440 | Dose-dependent effect | Active | – | – | – | –
10 | CN(C)CCn1c2ccc(Cl)cc2c2sc3ncccc3c(=O)c21 | inactive | 2000 | 3020 | Dose-dependent effect | Active | 2360 | Dose-dependent effect | Active | – | – | – | –
11 | CCN(CC)CCn1c2ccc(OC)cc2c2sc3ccccc3c(=O)c21 | inactive | 2080 | 2790 | Dose-dependent effect | Active | 1610 | Dose-dependent effect | – | Active | – | – | –
12 | CCN(CC)CCn1c2ccc(Cl)cc2c2sc3cc(Cl)ccc3c(=O)c21 | inactive | 3290 | 4310 | Dose-dependent effect | Active | 2990 | Dose-dependent effect | – | Active | – | – | –
13 | CCN(CC)CCn1c2cc(OC)c(OC)cc2c2sc3ncccc3c(=O)c21 | Active | 2670 | 6930 | Dose-dependent effect | Active | 620 | Dose-dependent effect | Active | – | – | – | –
14 | CCN(CC)CCn1c2cc(OC)c(OC)cc2c2sc3ccccc3c(=O)c21 | Active | 1110 | 1770 | Dose-dependent effect | Active | 700 | Dose-dependent effect | Active | – | – | – | –
15 | COc1ccc2c(c1)c1sc3ncccc3c(=O)c1n2CCN(C)C | inactive | 1420 | 2710 | Dose-dependent effect | Active | 750 | Dose-dependent effect | Active | – | – | – | –
16 | CN(C)CCn1c2ccc(Cl)cc2c2sc3cc(Cl)ccc3c(=O)c21 | inactive | 1760 | 2660 | Dose-dependent effect | Active | 1640 | Dose-dependent effect | – | Active | – | – | –
17 | CCN(CC)CCn1c2ccc(OC)cc2c2sc3cc(Cl)ccc3c(=O)c21 | inactive | 5440 | 3210 | Dose-dependent effect | Active | 4190 | Dose-dependent effect | – | Active | – | – | –
18 | COc1ccc2c(c1)c1sc3cc(Cl)ccc3c(=O)c1n2CCN(C)C | inactive | 2670 | 2790 | Dose-dependent effect | Active | 2960 | Dose-dependent effect | – | Active | – | – | –
19 | COc1cc2c3sc4ncccc4c(=O)c3n(CCN(C)C)c2cc1OC | Active | 710 | 1700 | Dose-dependent effect | – | 350 | Dose-dependent effect | – | – | Active | inactive | Dose-dependent effect
20 | CCN(CC)CCn1c2ccccc2c2sc3ncccc3c(=O)c21 | inactive | 470 | 2570 | Dose-dependent effect | Active | 1330 | Dose-dependent effect | Active | – | – | – | –
21 | CCN(CC)CCn1c2cc(OC)c(OC)cc2c2sc3cc(Cl)ccc3c(=O)c21 | inactive | 2220 | 4550 | Dose-dependent effect | Active | 2370 | Dose-dependent effect | Active | – | – | – | –
